Results of several laboratories.
Protocols differ between the studies behind these lines.
Target: Protein kinase C delta type (PRKCD, Homo sapiens, UniProt Q05655)

| SMILES | read-out | technique | concentration | remaining binding [%] |
| --- | --- | --- | --- | --- |
| O=C1NC(c2ccccn2)Sc2ccccc21 (stereo not drawn) | cell-free assay | competition with immobilised ligand | 1 µM | 71 |
| O=C(Nc1c[nH]nc1C(=O)NC1CCNCC1)c1cc(F)cc(F)c1 | binding | competition with immobilised ligand | 1 µM | 100 |
| Cc1cnc(Nc2ccc(C(=O)N3CCC(N4CCCC4)CC3)cc2)nc1-c1cc2ccccc2s1 | binding | competition with immobilised ligand | 1 µM | 23 |
| C[C@@H]1CCN(c2nccc(-c3cnn4ncccc34)n2)C1 | binding |  | 1 µM | 100 |
| Nc1ncc2c(n1)-c1c([nH]c3ccc(C#CC4CC4)cc13)CCCC2 | binding | competition with immobilised ligand | 1 µM | 97 |
| Cc1cc(C)c(-n2ccn3nc(-c4cccnc4)cc23)cc1NC(=O)c1cc(C#N)cc(S(F)(F)(F)(F)F)c1 | cell-free assay | competition with immobilised ligand | 0.1 µM | 93.1 |
| CCN1CCN(Cc2ccc(C(=O)Nc3ccc(C)c(Oc4ccc5c(c4)CC(=O)N5)c3)cc2C(F)(F)F)CC1 | binding | competition with immobilised ligand | 1 µM | 96 |
| O=C(Nc1cnc(Oc2ccc(F)cc2)nc1)N1CCc2ncccc2[C@@H]1c1ccc(F)cc1 | cell-free assay | competition with immobilised ligand | 1 µM | 87 |
| CN(C)c1ncc(F)c(-c2cnn3ncccc23)n1 | binding |  | 1 µM | 100 |
| COc1ncc2cc3ccccc3nc2c1C#N | cell-free assay | competition with immobilised ligand | 5 µM | 75 |
| O=C(c1ccc(Nc2ncc(Cl)c(-c3ccc(Cl)s3)n2)cc1)N1CCC(N2CCCC2)CC1 | binding | competition with immobilised ligand | 1 µM | 48 |
| COc1ccc2c(O[C@@H]3C[C@H]4C(=O)N[C@]5(C(=O)O)CC5/C=C\CCCCC[C@H](NC(=O)OC5CCCC5)C(=O)N4C3)cc(-c3csc(NC(=O)C(C)C)n3)nc2c1C (stereo partly drawn) | cell-free assay | competition with immobilised ligand | 1 µM | 84 |
| FC(F)(F)Oc1cccc(-c2cnc3ccc(-c4ccncc4)nn23)c1 | cell-free assay | competition with immobilised ligand | 5 µM | 71 |
| Cc1cnn2ncc(-c3ccnc(N(C)C)n3)c2c1 | binding |  | 1 µM | 100 |
| CN1CCN(c2cnc3c(C4CCN(C(=O)c5ccc(OC(F)(F)F)cc5N)CC4)ncnc3c2)CC1 | cell-free assay | competition with immobilised ligand | 1 µM | 100 |
| CN(c1nccc(-c2cnn3ncccc23)n1)C1CC1 | binding |  | 1 µM | 85 |
| Cc1nc(N2CC[C@@H](O)C2)ncc1-c1cc(C(F)(F)F)cc2[nH]ncc12 | cell-free assay | competition with immobilised ligand | 1 µM | 94 |
| c1cnn2ncc(-c3ccnc(N4CCC45COC5)n3)c2c1 | binding |  | 1 µM | 100 |
| COc1cnc(Nc2cccc(S(N)(=O)=O)c2)nc1N1CCN(c2ccccc2)CC1 | binding | competition with immobilised ligand | 1 µM | 100 |
| N[C@@H]1CCN(c2nccc(-c3cnn4ncccc34)n2)C1 | binding |  | 1 µM | 96 |
| O=C(c1ccc(Nc2ncc(Cl)c(-c3cc4ccccc4s3)n2)cc1)N1CCC(N2CCCC2)CC1 | binding | competition with immobilised ligand | 1 µM | 32 |
